Test results from BindingDB's records for doi:10.1016/j.ejmech.2009.05.023 (Sun Yat-Sen University, 2009).

Biological target: T1, Polyphenol oxidase 2 (Agaricus bisporus, UniProt O42713)
T1 sequence (O42713 whole entry): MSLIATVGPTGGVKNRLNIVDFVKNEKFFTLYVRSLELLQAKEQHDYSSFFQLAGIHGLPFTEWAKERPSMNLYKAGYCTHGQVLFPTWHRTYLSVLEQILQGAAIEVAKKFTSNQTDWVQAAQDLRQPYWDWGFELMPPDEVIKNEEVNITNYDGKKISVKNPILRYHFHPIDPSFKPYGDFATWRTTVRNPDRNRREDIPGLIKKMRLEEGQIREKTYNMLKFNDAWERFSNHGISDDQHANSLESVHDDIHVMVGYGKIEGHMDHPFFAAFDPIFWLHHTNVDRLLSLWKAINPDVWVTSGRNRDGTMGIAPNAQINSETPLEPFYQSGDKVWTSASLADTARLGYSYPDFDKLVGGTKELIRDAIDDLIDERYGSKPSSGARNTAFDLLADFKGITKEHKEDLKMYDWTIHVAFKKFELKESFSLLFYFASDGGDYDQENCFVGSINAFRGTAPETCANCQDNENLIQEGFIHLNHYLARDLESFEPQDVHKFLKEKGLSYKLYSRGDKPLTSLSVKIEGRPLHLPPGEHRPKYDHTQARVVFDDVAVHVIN
Experiment: Inhibition of mushroom tyrosinase
In short: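 Mushroom tyrosinase diphenolase assay: 1 mL reaction with 0.5 mM L-DOPA in 50 mM sodium phosphate buffer, pH 6.8, enzyme final 0.5 mg/mL, 25 °C. Compounds dissolved in DMSO (2.0% final); DMSO-only controls run. Dopachrome formation followed at 475 nm for 1 min. IC50 interpolated from dose–response curves; means of three experiments.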

SMILES	IC50 [µM]
COCCOCCOc1ccc(Cc2c(O)[nH]c(=O)[nH]c2=O)cc1 [5-(4-(2-(2-Methoxyethoxy)ethoxy)benzyl)pyrimidine-2,4,6(1H,3H,5H)trione]	> 200
CCCCOCCOc1ccc(Cc2c(O)[nH]c(=O)[nH]c2=O)cc1 [5-(4-(2-Butoxyethoxy)benzyl)pyrimidine-2,4,6(1H,3H,5H)-trione]	> 200
O=c1[nH]c(O)c(Cc2ccc(OCCO)cc2)c(=O)[nH]1 [5-(4-(2-Hydroxyethoxy)benzyl)pyrimidine-2,4,6(1H,3H,5H)-trione]	> 200
COCCOc1ccc(Cc2c(O)[nH]c(=O)[nH]c2=O)cc1 [5-(4-(2-Methoxyethoxy)benzyl)pyrimidine-2,4,6(1H,3H,5H)-trione]	> 200
COCCCCOc1ccc(Cc2c(O)[nH]c(=S)[nH]c2=O)cc1 [5-(4-(4-Methoxybutoxy)benzyl)-2-thioxodihydropyrimidine-4,6(1H,5H)-dione]	> 200
O=c1[nH]c(O)c(Cc2ccc(O)cc2)c(=O)[nH]1 [5-(4-Hydroxybenzyl)pyrimidine-2,4,6(1H,3H,5H)-trione]	> 200
O=c1cc(O)[nH]c(=O)[nH]1 [Barbituric acid]	> 200
Oc1cc(O)nc(S)n1 [Thiobarbituric]	> 200
